Columns and labels:
Type in all cases: ADME
Conditions in all cases: 336 h
Shoot [1] = experiment: Drug metabolism in Echinochloa crus-galli (barnyard grass) shoot assessed as transformation to dihydrobiochanin A at 400 uM after 14 days measured per gm of dry weight by LC-MS analysis
Method in brief: (§1)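 Pregerminated seeds, 14 per container, transplanted onto 0.5% agar medium containing biochanin A. Grown at 24 ± 1 °C under a 16 h light/8 h dark photoperiod and harvested 14 days after transplanting. Roots and shoots collected separately, blotted, washed twice, then freeze-dried. Tissue extracted by ASE at 40 °C and analysed by LC-ESI-MS against commercial standards. Two replicates per treatment.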

Shoot [2] = experiment: Drug metabolism in Geranium molle shoot assessed as transformation to pratensein at 400 uM after 14 days measured per gm of dry weight by LC-MS analysis; method in brief: as §1
Root [3] = experiment: Drug metabolism in Silene noctiflora root assessed as transformation to dihydrobiochanin A at 400 uM after 14 days measured per gm of dry weight by LC-MS analysis; method in brief: as §1
Root [4] = experiment: Drug metabolism in Silene noctiflora root assessed as transformation to sissotrin at 400 uM after 14 days measured per gm of dry weight by LC-MS analysis; method in brief: as §1
Shoot [5] = experiment: Drug uptake in Silene noctiflora shoot at 20 uM after 14 days measured per gm of dry weight by LC-MS analysis
Method in brief: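 Pregerminated seeds (14 per container) were grown on 20 mL 0.5% agar medium containing biochanin A, at 24 ± 1 °C with a 16 h light/8 h dark cycle. There were two replicates per treatment: 14 containers for S. noctiflora, 9 for G. molle and E. crus-galli. At 14 days, roots and shoots were harvested separately, washed, blotted and freeze-dried. Extraction was ASE at 40 °C, 1600 psi, 3 cycles. Analysis was LC-ESI-MS SIM against standards.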

Shoot [6] = experiment: Drug metabolism in Echinochloa crus-galli (barnyard grass) shoot assessed as transformation to dihydrobiochanin A at 20 uM after 14 days measured per gm of dry weight by LC-MS analysis; method in brief: as §1
Root [7] = experiment: Drug metabolism in Echinochloa crus-galli (barnyard grass) root assessed as transformation to sissotrin at 400 uM after 14 days measured per gm of dry weight by LC-MS analysis; method in brief: as §1
Root [8] = experiment: Drug metabolism in Echinochloa crus-galli (barnyard grass) root assessed as transformation to genistein at 20 uM after 14 days measured per gm of dry weight by LC-MS analysis; method in brief: as §1

- Drug metabolism (Shoot [1]): 0.27 µmol
- Drug metabolism (Shoot [2]): 0.05 µmol
- Drug metabolism (Root [3]): 0.07 µmol
- Drug metabolism (Root [4]): 2.99 µmol
- Drug uptake (Shoot [5]): 0.76 µmol
- Drug metabolism (Shoot [6]): 0 µmol
- Drug metabolism (Root [7]): 1 µmol
- Drug metabolism (Root [8]): 0.07 µmol
SMILES: COc1ccc(-c2coc3cc(O)cc(O)c3c2=O)cc1 [BIOCHANIN]

Source: ChEMBL document CHEMBL3046081, “Phytotoxic effect, uptake, and transformation of biochanin A in selected weed species” (J Agric Food Chem, 2012)
